Measurements reported in ChEMBL document CHEMBL1153988 (J Med Chem, 2009).
Calls of active or inactive are those of the source. The calls are words filed in the database; no cut-off is given here.

Experiments:
Mus musculus [1] = test: Anticonvulsant activity in CF1 albino mouse assessed as protection against maximal electroshock-induced seizures at 30 mg/kg, ip after 4 hrs; format: functional, organism-based; design: dose 30 mg/kg
Method in brief: (§1)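 Adult male CF no. 1 albino mice (18-25 g). Test compound suspended in 0.5% methylcellulose and given intraperitoneally at 0.01 mL/g body weight. Maximal electroshock challenge at the stated time. Read-out is the number of animals protected over the number tested; neurotoxicity is scored in parallel.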

Mus musculus [2] = test: Anticonvulsant activity in CF1 albino mouse assessed as protection against maximal electroshock-induced seizures at 100 mg/kg, ip after 4 hrs; format: functional, organism-based; design: dose 100 mg/kg; method in brief: as §1
Mus musculus [3] = test: Anticonvulsant activity in CF1 albino mouse assessed as protection against maximal electroshock-induced seizures at 300 mg/kg, ip after 4 hrs; format: functional, organism-based; design: dose 300 mg/kg; method in brief: as §1
Mus musculus [4] = test: Anticonvulsant activity in CF1 albino mouse assessed as protection against scMet-induced seizures at 30 mg/kg, ip after 0.5 hrs; format: functional, organism-based; design: dose 30 mg/kg
Method in brief: (§2)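 Adult male CF no. 1 albino mice (18-25 g) dosed intraperitoneally with compound suspended in 0.5% methylcellulose (0.01 mL/g). Convulsant challenge given subcutaneously as a 0.85% pentylenetetrazol solution in 0.9% saline. Read-out is animals protected over animals tested, with neurotoxicity scored in parallel.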

Mus musculus [5] = test: Anticonvulsant activity in CF1 albino mouse assessed as protection against scMet-induced seizures at 100 mg/kg, ip after 0.5 hrs; format: functional, organism-based; design: dose 100 mg/kg; method in brief: as §2
Mus musculus [6] = test: Anticonvulsant activity in CF1 albino mouse assessed as protection against scMet-induced seizures at 300 mg/kg, ip after 0.5 hrs; format: functional, organism-based; design: dose 300 mg/kg; method in brief: as §2
Mus musculus [7] = test: Anticonvulsant activity in CF1 albino mouse assessed as protection against scMet-induced seizures at 30 mg/kg, ip after 4 hrs; format: functional, organism-based; design: dose 30 mg/kg; method in brief: as §2
Mus musculus [8] = test: Anticonvulsant activity in CF1 albino mouse assessed as protection against scMet-induced seizures at 100 mg/kg, ip after 4 hrs; format: functional, organism-based; design: dose 100 mg/kg; method in brief: as §2
Mus musculus [9] = test: Anticonvulsant activity in CF1 albino mouse assessed as protection against scMet-induced seizures at 300 mg/kg, ip after 4 hrs; format: functional, organism-based; design: dose 300 mg/kg; method in brief: as §2
Mus musculus [10] = test: Neurotoxicity in CF1 albino mouse at 30 mg/kg, ip after 0.5 hrs; format: toxicity, organism-based; design: dose 30 mg/kg, route intraperitoneal; settings: in vivo
Method in brief: (§3)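 Male CF no. 1 albino mice (18-25 g) received a single ip dose as a suspension in 0.5% methylcellulose. The read-out was the number of animals showing neurotoxicity (minimal motor impairment) over the number tested.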

Mus musculus [11] = test: Neurotoxicity in CF1 albino mouse at 100 mg/kg, ip after 0.5 hrs; format: toxicity, organism-based; design: dose 100 mg/kg, route intraperitoneal; settings: in vivo; method in brief: as §3
Mus musculus [12] = test: Neurotoxicity in CF1 albino mouse at 300 mg/kg, ip after 0.5 hrs; format: toxicity, organism-based; design: dose 300 mg/kg, route intraperitoneal; settings: in vivo; method in brief: as §3
Mus musculus [13] = test: Neurotoxicity in CF1 albino mouse at 30 mg/kg, ip after 4 hrs; format: toxicity, organism-based; design: dose 30 mg/kg, route intraperitoneal; settings: in vivo; method in brief: as §3
Mus musculus [14] = test: Neurotoxicity in CF1 albino mouse at 100 mg/kg, ip after 4 hrs; format: toxicity, organism-based; design: dose 100 mg/kg, route intraperitoneal; settings: in vivo; method in brief: as §3
Mus musculus [15] = test: Neurotoxicity in CF1 albino mouse at 300 mg/kg, ip after 4 hrs; format: toxicity, organism-based; design: dose 300 mg/kg, route intraperitoneal; settings: in vivo; method in brief: as §3
Rattus norvegicus [16] = test: Anticonvulsant activity in albino Sprague-Dawley rat assessed as protection against maximal electroshock-induced seizures at 50 mg/kg, po after 4 hrs; format: functional, organism-based; design: dose 50 mg/kg
Method in brief: (§4)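 Adult male Sprague-Dawley albino rats (100-150 g) dosed orally with compound suspended in 0.5% methylcellulose (0.04 mL per 10 g). Maximal electroshock challenge at the stated time. Protection is scored in 25% steps as the fraction of animals protected, with neurotoxicity recorded in parallel.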

Rattus norvegicus [17] = test: Anticonvulsant activity in albino Sprague-Dawley rat assessed as protection against maximal electroshock-induced seizures at 50 mg/kg, po after 15 mins; format: functional; method in brief: as §4
Rattus norvegicus [18] = test: Anticonvulsant activity in albino Sprague-Dawley rat assessed as protection against maximal electroshock-induced seizures at 50 mg/kg, po after 30 mins; format: functional; method in brief: as §4
Rattus norvegicus [19] = test: Anticonvulsant activity in albino Sprague-Dawley rat assessed as protection against maximal electroshock-induced seizures at 50 mg/kg, po after 1 hr; format: functional; method in brief: as §4
Rattus norvegicus [20] = test: Anticonvulsant activity in albino Sprague-Dawley rat assessed as protection against maximal electroshock-induced seizures at 50 mg/kg, po after 2 hrs; format: functional; method in brief: as §4
Rattus norvegicus [21] = test: Neurotoxicity in albino Sprague-Dawley rat at 50 mg/kg, po; format: toxicity, organism-based; design: dose 50 mg/kg, route oral; settings: in vivo
Method in brief: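 Neurotoxicity was scored in male Sprague-Dawley albino rats (100-150 g) dosed orally with a suspension in 0.5% methylcellulose. The read-out was the fraction of animals showing neurotoxicity (minimal motor impairment).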

Rattus norvegicus [22] = test: Anticonvulsant activity in albino Sprague-Dawley rat assessed as protection against scMet-induced seizures at 50 mg/kg, po after 15 mins; format: functional
Method in brief: (§5)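 Male Sprague-Dawley albino rats (100-150 g) were given the compound orally as a suspension in 0.5% methylcellulose. Seizures were induced by subcutaneous pentylenetetrazol, dissolved in 0.9% saline as a 2.82% solution. The read-out was animals protected over animals tested.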

Rattus norvegicus [23] = test: Anticonvulsant activity in albino Sprague-Dawley rat assessed as protection against scMet-induced seizures at 50 mg/kg, po after 30 mins; format: functional; method in brief: as §5
Rattus norvegicus [24] = test: Anticonvulsant activity in albino Sprague-Dawley rat assessed as protection against scMet-induced seizures at 50 mg/kg, po after 1 hr; format: functional; method in brief: as §5
Rattus norvegicus [25] = test: Anticonvulsant activity in albino Sprague-Dawley rat assessed as protection against scMet-induced seizures at 50 mg/kg, po after 2 hrs; format: functional; method in brief: as §5
Rattus norvegicus [26] = test: Anticonvulsant activity in albino Sprague-Dawley rat assessed as protection against scMet-induced seizures at 50 mg/kg, po after 4 hrs; format: functional; method in brief: as §5
Mus musculus [27] = test: Anticonvulsant activity in CF1 albino mouse assessed as protection against maximal electroshock-induced seizures at 30 mg/kg, ip after 0.5 hrs; format: functional, organism-based; design: dose 30 mg/kg; method in brief: as §1
Mus musculus [28] = test: Anticonvulsant activity in CF1 albino mouse assessed as protection against maximal electroshock-induced seizures at 100 mg/kg, ip after 0.5 hrs; format: functional, organism-based; design: dose 100 mg/kg; method in brief: as §1
Mus musculus [29] = test: Anticonvulsant activity in CF1 albino mouse assessed as protection against maximal electroshock-induced seizures at 300 mg/kg, ip after 0.5 hrs; format: functional, organism-based; design: dose 300 mg/kg; method in brief: as §1
Mus musculus [30] = test: Anticonvulsant activity in ip dosed CF1 albino mouse assessed as protection against 32 mA current-induced seizure by 6Hz psychomotor seizure test; format: functional
Method in brief: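 In the 6 Hz psychomotor seizure test, male CF no. 1 albino mice (18-25 g) received the compound ip in 0.5% methylcellulose. Stimulation was at 32 or 44 mA. Doses were varied to give 3-4 points between 0% and 100% protection, and ED50 with 95% confidence interval came from probit analysis.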

SMILES	Activity (Mus musculus [1])	Activity (Mus musculus [2])	Activity (Mus musculus [3])	Activity (Mus musculus [4])	Activity (Mus musculus [5])	Activity (Mus musculus [6])	Activity (Mus musculus [7])	Activity (Mus musculus [8])	Activity (Mus musculus [9])	Activity (Mus musculus [14])	Activity (Mus musculus [15])	Activity (Rattus norvegicus [21])	Activity (Rattus norvegicus [22])	Activity (Rattus norvegicus [23])	Activity (Rattus norvegicus [24])	Activity (Rattus norvegicus [25])	Activity (Rattus norvegicus [26])	Activity (Mus musculus [27])	Activity (Mus musculus [28])	Activity (Mus musculus [29])	further results
CC1(C)C(C)(C)C1(C)C(N)=O	Non-toxic	Non-toxic	Non-toxic	Non-toxic	Non-toxic	Toxic	Non-toxic	Non-toxic	Non-toxic	Non-toxic	Non-toxic	Not Active	inactive	inactive	25%	25%	inactive	Non-toxic	Non-toxic	Toxic	Activity (Mus musculus [10]): Non-toxic; Activity (Mus musculus [11]): Non-toxic; Activity (Mus musculus [12]): Toxic; Activity (Mus musculus [13]): Non-toxic; Activity (Rattus norvegicus [16]): inactive; Activity (Rattus norvegicus [17]): inactive; Activity (Rattus norvegicus [18]): inactive; Activity (Rattus norvegicus [19]): inactive; Activity (Rattus norvegicus [20]): inactive
CNC(=O)C1(F)C(C)(C)C1(C)C	Non-toxic	Non-toxic	Non-toxic	Non-toxic	Toxic	Non-toxic	Non-toxic	Non-toxic	Non-toxic	Non-toxic	Non-toxic	100%	inactive	inactive	inactive	inactive	inactive	Non-toxic	Non-toxic	Toxic	Activity (Mus musculus [12]): Toxic
CC[C@H](C(N)=O)N1CCCC1=O	–	–	–	–	–	–	–	–	–	–	–	–	–	–	–	–	–	–	–	–	ED50 (Mus musculus [30]): 19 mg/kg
CC1(C)C(C)(C)C1(C)C(=O)O	Non-toxic	Non-toxic	Non-toxic	Non-toxic	Non-toxic	Non-toxic	Non-toxic	Non-toxic	Non-toxic	Non-toxic	Non-toxic	Not Active	inactive	inactive	inactive	inactive	25%	Non-toxic	Non-toxic	Toxic	Activity (Mus musculus [10]): Non-toxic; Activity (Mus musculus [11]): Non-toxic; Activity (Mus musculus [13]): Non-toxic; Activity (Rattus norvegicus [16]): inactive; Activity (Rattus norvegicus [17]): inactive; Activity (Rattus norvegicus [18]): inactive; Activity (Rattus norvegicus [19]): inactive; Activity (Rattus norvegicus [20]): inactive
